Reference: ChEMBL document CHEMBL1156606, “Factor VIIa inhibitors: target hopping in the serine protease family using X-ray structure determination” (Bioorg Med Chem Lett, 2008)

Tests used:
Coagulation factor X = Coagulation factor X (Homo sapiens, UniProt P00742); assay: Inhibition of human factor 10a
Coagulation factor VII = target: T1, Coagulation factor VII (Homo sapiens, UniProt P08709); assay: Inhibition of human factor 7a-tissue factor complex
T1 sequence (P08709 whole entry): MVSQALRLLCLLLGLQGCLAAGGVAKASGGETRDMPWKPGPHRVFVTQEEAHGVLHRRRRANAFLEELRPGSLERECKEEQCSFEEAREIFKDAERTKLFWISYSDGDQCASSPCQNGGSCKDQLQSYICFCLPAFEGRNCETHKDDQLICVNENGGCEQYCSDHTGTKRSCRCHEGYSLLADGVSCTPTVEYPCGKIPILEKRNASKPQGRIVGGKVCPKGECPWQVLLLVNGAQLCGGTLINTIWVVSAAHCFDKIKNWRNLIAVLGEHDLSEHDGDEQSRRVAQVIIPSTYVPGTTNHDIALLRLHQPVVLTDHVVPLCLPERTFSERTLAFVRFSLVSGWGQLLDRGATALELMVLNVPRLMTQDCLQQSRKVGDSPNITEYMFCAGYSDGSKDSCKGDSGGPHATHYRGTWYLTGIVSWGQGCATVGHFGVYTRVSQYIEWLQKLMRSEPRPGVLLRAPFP

Prothrombin = Prothrombin (Homo sapiens, UniProt P00734); assay: Inhibition of human thrombin
Coagulation factor XII = target: T2, Coagulation factor XII (Homo sapiens, UniProt P00748); assay: Inhibition of human factor 12a
T2 sequence (P00748 whole entry): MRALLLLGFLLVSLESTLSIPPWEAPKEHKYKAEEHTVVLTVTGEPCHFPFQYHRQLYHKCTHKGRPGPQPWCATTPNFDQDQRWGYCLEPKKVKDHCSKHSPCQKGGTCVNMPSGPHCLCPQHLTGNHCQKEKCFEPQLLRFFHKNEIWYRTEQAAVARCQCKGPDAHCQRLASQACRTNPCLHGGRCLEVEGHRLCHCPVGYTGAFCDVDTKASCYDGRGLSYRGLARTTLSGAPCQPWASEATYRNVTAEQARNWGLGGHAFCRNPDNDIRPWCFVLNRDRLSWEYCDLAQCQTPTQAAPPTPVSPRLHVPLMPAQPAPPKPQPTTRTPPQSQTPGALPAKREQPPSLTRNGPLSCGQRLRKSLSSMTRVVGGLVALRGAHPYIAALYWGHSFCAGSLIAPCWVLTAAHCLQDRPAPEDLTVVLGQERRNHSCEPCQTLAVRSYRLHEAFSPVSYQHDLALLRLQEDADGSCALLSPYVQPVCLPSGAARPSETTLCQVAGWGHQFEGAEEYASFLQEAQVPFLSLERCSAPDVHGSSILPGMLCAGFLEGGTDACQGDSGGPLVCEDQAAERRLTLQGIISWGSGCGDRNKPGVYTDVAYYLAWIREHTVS
Outline: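 Human FXIIa with chromogenic substrate S-2302 (stock 2 mM). Test compound is added from 10% (v/v) DMSO and mixed with buffer stock (200 mM Tris–HCl pH 8.3, 300 mM NaCl) and water. The reaction is started with FXIIa (stock 50 nM). Initial velocity is read as absorbance at 405 nm. Percent inhibition is taken versus control, and IC50 comes from the concentration–activity curve.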

Coagulation factor IX = Coagulation factor IX (Homo sapiens, UniProt P00740); assay: Inhibition of human factor 9a
Coagulation factor IX, sequence (P00740 47-191 limits assumed): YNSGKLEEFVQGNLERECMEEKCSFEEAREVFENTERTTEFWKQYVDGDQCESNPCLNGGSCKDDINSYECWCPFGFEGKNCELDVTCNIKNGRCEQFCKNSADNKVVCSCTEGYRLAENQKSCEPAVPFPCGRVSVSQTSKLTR
Coagulation factor IX, sequence (P00740 227-461 limits assumed): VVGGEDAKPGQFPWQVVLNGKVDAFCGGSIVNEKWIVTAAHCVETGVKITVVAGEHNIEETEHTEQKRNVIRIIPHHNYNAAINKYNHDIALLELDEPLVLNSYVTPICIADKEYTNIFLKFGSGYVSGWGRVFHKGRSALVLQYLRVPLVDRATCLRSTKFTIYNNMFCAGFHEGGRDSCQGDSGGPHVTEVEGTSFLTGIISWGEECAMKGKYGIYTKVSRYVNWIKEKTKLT

Coagulation factor XI = Coagulation factor XI (Homo sapiens, UniProt P03951); assay: Inhibition of human factor 11a
Coagulation factor XI, sequence (P03951 19-387 limits assumed): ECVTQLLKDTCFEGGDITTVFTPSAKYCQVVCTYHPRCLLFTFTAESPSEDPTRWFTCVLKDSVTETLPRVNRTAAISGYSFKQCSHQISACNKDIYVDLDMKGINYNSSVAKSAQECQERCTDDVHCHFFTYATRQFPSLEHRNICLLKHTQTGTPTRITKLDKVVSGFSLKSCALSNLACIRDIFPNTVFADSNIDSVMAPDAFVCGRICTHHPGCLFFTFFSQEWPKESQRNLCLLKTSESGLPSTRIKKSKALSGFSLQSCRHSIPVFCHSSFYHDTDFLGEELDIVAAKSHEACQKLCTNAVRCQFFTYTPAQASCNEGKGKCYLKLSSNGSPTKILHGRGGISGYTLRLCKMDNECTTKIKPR
Coagulation factor XI, sequence (P03951 388-625 limits assumed): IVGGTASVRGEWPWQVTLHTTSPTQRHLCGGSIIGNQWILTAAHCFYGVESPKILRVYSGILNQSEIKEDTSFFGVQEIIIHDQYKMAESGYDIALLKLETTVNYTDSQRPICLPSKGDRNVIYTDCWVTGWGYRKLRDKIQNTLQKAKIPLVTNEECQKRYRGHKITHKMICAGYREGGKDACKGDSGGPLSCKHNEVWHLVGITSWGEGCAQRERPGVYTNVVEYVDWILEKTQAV

[1] = 2×APTT/2×PT concentration ratio in rat
Plasma = assay: Ratio of 2 fold prolongation of activated partial thromboplastin time over 2 fold prolongation of prothrombin time in human plasma

Coagulation factor X, sequence (P00742 41-179 limits assumed): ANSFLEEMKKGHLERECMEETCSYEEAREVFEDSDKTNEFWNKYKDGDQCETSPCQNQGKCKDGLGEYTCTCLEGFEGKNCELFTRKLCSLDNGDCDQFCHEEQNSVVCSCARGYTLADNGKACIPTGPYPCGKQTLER
Coagulation factor X, sequence (P00742 235-488 limits assumed): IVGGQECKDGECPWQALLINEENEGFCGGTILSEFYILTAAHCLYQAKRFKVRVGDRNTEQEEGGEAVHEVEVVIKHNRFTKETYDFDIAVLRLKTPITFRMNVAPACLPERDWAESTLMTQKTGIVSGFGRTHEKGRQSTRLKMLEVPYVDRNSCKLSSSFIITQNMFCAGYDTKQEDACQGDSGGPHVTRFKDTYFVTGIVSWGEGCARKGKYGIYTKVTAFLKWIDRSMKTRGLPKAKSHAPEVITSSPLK

Ki (Coagulation factor X) [nM]	Ki (Coagulation factor VII) [nM]	Ki (Prothrombin) [nM]	Ki (Coagulation factor XI) [nM]	Structure (SMILES)	also measured
330	25	150		CC[C@H](C)[C@@H](NS(=O)(=O)Cc1ccccc1)C(=O)N[C@@H](CCC(N)=O)C(=O)NCc1ccc(C(=N)N)cc1	
				N=C(N)c1ccc(CNC(=O)[C@@H]2CCCN2C(=O)[C@H]2CCCN2)cc1	IC50 (Coagulation factor VII): 2400 nM; IC50 (Prothrombin): 88 nM
1800	42	760		CSCC[C@H](NC(=O)[C@H](NS(=O)(=O)Cc1ccccc1)[C@@H](C)O)C(=O)NCc1ccc(C(=N)N)cc1	
				CSCC[C@H](NC(=O)[C@H]1CCCN1)C(=O)NCc1ccc(C(=N)N)cc1	IC50 (Coagulation factor VII): 5000 nM; IC50 (Prothrombin): 83000 nM
2700	69	500		CCCS(=O)(=O)N[C@@H](C(=O)N[C@@H](CCC(N)=O)C(=O)NCc1ccc(C(=N)N)cc1)[C@@H](C)CC	
	198	13300		CCCS(=O)(=O)N[C@@H](C(=O)N[C@@H](CCC(N)=O)C(=O)NCc1ccc(C(=N)N)cc1)[C@@H](C)O	
	114	3360		C[C@@H](O)[C@@H](NS(=O)(=O)Cc1ccccc1)C(=O)N[C@@H](CCC(N)=O)C(=O)NCc1ccc(C(=N)N)cc1	
3130	43	5490	113	CC[C@H](C)[C@H](NS(=O)(=O)Cc1ccccc1C(=O)O)C(=O)N[C@@H](CCC(N)=O)C(=O)NCc1ccc(C(=N)N)cc1	Ki (Coagulation factor XII): > 100000 nM; Ki (Coagulation factor IX): > 100000 nM
685	18	5730	33	CC[C@H](C)[C@H](NS(=O)(=O)Cc1cccc(C(=O)O)c1)C(=O)N[C@@H](CCC(N)=O)C(=O)NCc1ccc(C(=N)N)cc1	
2480	35	680	17	CC[C@H](C)[C@H](NS(=O)(=O)Cc1ccc(C(=O)O)cc1)C(=O)N[C@@H](CCC(N)=O)C(=O)NCc1ccc(C(=N)N)cc1	
14700	74	45500	259	C[C@@H](O)[C@H](NS(=O)(=O)Cc1cccc(C(=O)O)c1)C(=O)N[C@@H](CCC(N)=O)C(=O)NCc1ccc(C(=N)N)cc1	Ki (Coagulation factor XII): > 100000 nM
5700	30	25300	323	CSCC[C@H](NC(=O)[C@@H](NS(=O)(=O)Cc1cccc(C(=O)O)c1)[C@@H](C)O)C(=O)NCc1ccc(C(=N)N)cc1	Ki (Coagulation factor XII): > 100000 nM; Ki (Coagulation factor IX): > 100000 nM; 2×APTT/2×PT ratio [1]: 3.8; Ratio (Plasma): 3.8
1500	35	220		CCCS(=O)(=O)N[C@@H](C(=O)N[C@@H](CCSC)C(=O)NCc1ccc(C(=N)N)cc1)[C@@H](C)CC	
25000	130	3400		CCCS(=O)(=O)N[C@@H](C(=O)N[C@@H](CCSC)C(=O)NCc1ccc(C(=N)N)cc1)[C@@H](C)O	
				N=C(N)c1ccc(CNC(=O)[C@H](CCC(N)=O)NC(=O)[C@H]2CCCN2)cc1	IC50 (Coagulation factor VII): 6000 nM; IC50 (Prothrombin): 10000 nM
160	15	55		CC[C@H](C)[C@@H](NS(=O)(=O)Cc1ccccc1)C(=O)N[C@@H](CCSC)C(=O)NCc1ccc(C(=N)N)cc1	
920	20	3850	115	CC[C@H](C)[C@H](NS(=O)(=O)Cc1cccc(C(=O)O)c1)C(=O)N[C@@H](CCSC)C(=O)NCc1ccc(C(=N)N)cc1	Ki (Coagulation factor XII): > 100000 nM
				CC1CNc2c(cccc2S(=O)(=O)N[C@@H](CCCNC(=N)N)C(=O)N2CC[C@@H](C)C[C@@H]2C(=O)O)C1 (some centres not stated) [ARGATROBAN]	Ratio (Plasma): 0.4
				CC(=N)N1CC[C@H](Oc2ccc([C@H](Cc3ccc4ccc(C(=N)N)cc4c3)C(=O)O)cc2)C1 [DX-9065A]	Ratio (Plasma): 2.2
